Test results from ChEMBL document CHEMBL4765490 (J Med Chem, 2021).
Each block holds one compound with its values, some of them ahead of it.

What was measured:
[1] = Inhibition of PKA (unknown origin) incubated for 30 mins using REBtide substrate by ADP-Glo assay; design: species or system Homo sapiens
How it was run: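 ADP-Glo reagent was added for 40 min, then detection reagent for 30 min, and luminescence was read. Three experiments in duplicate; curves fitted as for GRK.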

[2] = target: G protein-coupled receptor kinase 6 (Homo sapiens) (UniProt P43250); experiment: Inhibition of GRK6 (unknown origin) at 1 uM relative to control
[3] = target: T1, G protein-coupled receptor kinase 5 (Homo sapiens, UniProt P34947); experiment: Covalent inhibition of GRK5 (unknown origin) using porcine brain tubulin as substrate by [gamma32P]ATP based radiometric assay
Target sequence in this assay (P34947 whole entry): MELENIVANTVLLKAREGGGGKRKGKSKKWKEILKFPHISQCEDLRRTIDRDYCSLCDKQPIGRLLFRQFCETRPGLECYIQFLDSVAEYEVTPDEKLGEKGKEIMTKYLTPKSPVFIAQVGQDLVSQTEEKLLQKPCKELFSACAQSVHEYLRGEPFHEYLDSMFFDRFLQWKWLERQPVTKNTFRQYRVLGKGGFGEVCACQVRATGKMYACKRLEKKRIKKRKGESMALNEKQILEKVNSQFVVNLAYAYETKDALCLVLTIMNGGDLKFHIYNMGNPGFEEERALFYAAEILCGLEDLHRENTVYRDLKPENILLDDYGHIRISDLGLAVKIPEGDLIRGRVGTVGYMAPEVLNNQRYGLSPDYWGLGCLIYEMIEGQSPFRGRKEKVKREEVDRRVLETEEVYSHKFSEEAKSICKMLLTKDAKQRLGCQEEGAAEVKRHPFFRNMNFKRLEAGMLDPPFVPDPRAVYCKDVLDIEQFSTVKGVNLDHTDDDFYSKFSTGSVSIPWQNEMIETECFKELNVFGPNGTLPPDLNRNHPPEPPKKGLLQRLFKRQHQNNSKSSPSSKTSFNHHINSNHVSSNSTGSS

[4] = target: T2, G protein-coupled receptor kinase 3 (Homo sapiens) (UniProt P35626); experiment: Inhibition of GRK3 (unknown origin) at 1 uM relative to control; conditions: time 3-5 min
T2 sequence (whole entry): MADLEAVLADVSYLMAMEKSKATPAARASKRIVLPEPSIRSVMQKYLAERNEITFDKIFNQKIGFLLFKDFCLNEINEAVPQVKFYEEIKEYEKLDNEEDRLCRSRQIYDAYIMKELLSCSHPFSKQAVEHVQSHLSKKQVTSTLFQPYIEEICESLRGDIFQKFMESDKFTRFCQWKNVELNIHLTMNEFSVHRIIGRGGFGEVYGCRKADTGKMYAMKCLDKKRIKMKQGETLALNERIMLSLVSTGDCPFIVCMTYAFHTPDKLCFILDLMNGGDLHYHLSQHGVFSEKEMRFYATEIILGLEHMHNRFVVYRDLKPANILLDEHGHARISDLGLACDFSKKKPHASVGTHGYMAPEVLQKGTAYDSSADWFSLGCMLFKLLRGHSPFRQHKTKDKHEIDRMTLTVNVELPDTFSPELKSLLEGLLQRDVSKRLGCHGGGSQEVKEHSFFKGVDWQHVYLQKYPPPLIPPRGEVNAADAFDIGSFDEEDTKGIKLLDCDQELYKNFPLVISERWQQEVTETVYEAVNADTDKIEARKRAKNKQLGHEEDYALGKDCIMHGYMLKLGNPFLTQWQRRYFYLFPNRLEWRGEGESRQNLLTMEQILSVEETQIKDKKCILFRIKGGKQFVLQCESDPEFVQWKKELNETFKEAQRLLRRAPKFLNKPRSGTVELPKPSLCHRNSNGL

[5] = target: T1, G protein-coupled receptor kinase 5
Target sequence in this assay (P34947 whole entry, looked up): as the sequence (P34947 whole entry) above

[6] = target: T3, Beta-adrenergic receptor kinase 1 (Bos taurus, UniProt P21146); experiment: Inhibition of bovine GRK2 using porcine brain tubulin as substrate incubated for 3 to 5 mins by [gamma32P]ATP based radiometric assay
T3 sequence (P21146 whole entry): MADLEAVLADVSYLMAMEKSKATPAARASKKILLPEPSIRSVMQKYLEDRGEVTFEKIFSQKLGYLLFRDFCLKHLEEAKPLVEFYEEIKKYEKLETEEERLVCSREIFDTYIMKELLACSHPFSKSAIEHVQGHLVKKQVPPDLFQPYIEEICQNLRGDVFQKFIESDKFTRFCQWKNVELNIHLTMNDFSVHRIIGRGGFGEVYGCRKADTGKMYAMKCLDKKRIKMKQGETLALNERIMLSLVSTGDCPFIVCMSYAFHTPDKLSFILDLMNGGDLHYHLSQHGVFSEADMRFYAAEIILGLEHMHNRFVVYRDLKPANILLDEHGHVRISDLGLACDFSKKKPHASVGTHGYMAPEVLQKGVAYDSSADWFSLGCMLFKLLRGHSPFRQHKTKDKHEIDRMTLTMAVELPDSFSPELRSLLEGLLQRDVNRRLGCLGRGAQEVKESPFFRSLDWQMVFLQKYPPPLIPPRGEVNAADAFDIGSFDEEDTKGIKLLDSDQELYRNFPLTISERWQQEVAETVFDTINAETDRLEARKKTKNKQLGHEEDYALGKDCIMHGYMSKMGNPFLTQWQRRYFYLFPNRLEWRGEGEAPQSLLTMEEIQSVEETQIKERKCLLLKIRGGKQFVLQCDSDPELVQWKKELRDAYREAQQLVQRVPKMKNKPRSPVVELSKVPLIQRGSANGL

[7] = Metabolic stability in human liver microsomes assessed as half life at 100 uM in presence of NADPH by LC-MS/MS analysis; assay type: ADME, Microsome
How it was run: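 Stock in DMSO (1 mM) was diluted to a 100 μM working solution in 0.1 M phosphate buffer with 3.3 mM MgCl2. Microsomes (20 mg/mL) were primed with NADPH at 37 °C for 3 min, then dosed with compound. Samples were taken at 0, 5, 10, 15, 30, 45 and 60 min and stopped with cold acetonitrile containing internal standard. Protein was spun out before analysis.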

[8] = target: T1, G protein-coupled receptor kinase 5; experiment: Inhibition of human GRK5 using porcine brain tubulin as substrate incubated for 3 to 5 mins by [gamma32P]ATP based radiometric assay
Target sequence in this assay (P34947 whole entry): as the sequence (P34947 whole entry) above

[9] = Thermodynamic solubility of compound in phosphate buffer at 6 pH by shake flask method; assay type: physicochemical; conditions: pH 6, read-out: Therm_solubility

G protein-coupled receptor kinase 6 (Homo sapiens), sequence (P43250 whole entry, looked up): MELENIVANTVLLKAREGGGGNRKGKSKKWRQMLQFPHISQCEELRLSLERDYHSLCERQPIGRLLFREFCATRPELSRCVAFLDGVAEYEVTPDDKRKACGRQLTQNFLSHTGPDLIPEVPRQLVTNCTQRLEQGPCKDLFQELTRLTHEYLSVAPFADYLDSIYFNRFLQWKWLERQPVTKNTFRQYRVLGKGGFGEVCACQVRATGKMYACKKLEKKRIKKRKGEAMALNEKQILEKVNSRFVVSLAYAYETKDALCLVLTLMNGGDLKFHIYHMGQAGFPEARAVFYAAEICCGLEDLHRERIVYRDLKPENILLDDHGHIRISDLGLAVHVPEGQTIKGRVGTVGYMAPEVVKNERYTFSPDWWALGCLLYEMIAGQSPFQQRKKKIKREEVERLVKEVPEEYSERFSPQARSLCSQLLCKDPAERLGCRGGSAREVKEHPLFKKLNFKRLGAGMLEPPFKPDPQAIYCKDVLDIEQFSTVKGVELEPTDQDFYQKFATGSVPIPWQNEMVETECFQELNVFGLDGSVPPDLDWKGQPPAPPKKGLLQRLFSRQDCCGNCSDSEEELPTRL

IC50 [1]: > 250 µM
SMILES: CC1=C(C(=O)Nc2ccc3[nH]ncc3c2)C(c2ccc(F)c(C(=O)NCc3ccccn3)c2)NC(=O)N1 (centres undefined)

IC50 [1]: > 250 µM
SMILES: C=CCNC(=O)c1c(C)[nH]c(/C=C2\C(=O)Nc3ccc(C(=O)N[C@H](C)c4ccccc4)cc32)c1C

IC50 [1]: > 250 µM
SMILES: Cc1[nH]c(/C=C2\C(=O)Nc3ccc(C(=O)N[C@H](C)c4ccccc4)cc32)c(C)c1NC(=O)/C(C#N)=C/C(C)(C)C

IC50 [1]: > 250 µM
SMILES: Cc1[nH]c(/C=C2\C(=O)Nc3ccc(C(=O)N[C@H](C)c4ccccc4)cc32)c(C)c1NC(=O)C(O)CCl (some centres undefined)

IC50 [1]: > 250 µM
SMILES: CCN(CC)CCNC(=O)c1c(C)[nH]c(/C=C2\C(=O)Nc3ccc(C(=O)N[C@H](C)c4ccccc4)cc32)c1C

inhibition [2]: 94%
SMILES: C#CCNC(=O)c1c(C)[nH]c(/C=C2\C(=O)Nc3ccc(C(=O)N[C@H](C)c4ccccc4)cc32)c1C

Ratio IC50 (Homo sapiens): 5
inhibition [2]: 97%
Ki [3]: 110 nM
inhibition [4]: 21%
Kinact [5]: > 1 min⁻¹
IC50 [1]: > 250 µM
SMILES: Cc1[nH]c(/C=C2\C(=O)Nc3ccc(C(=O)N[C@H](C)c4ccccc4)cc32)c(C)c1NC(=O)CBr (mixture of isomers)

IC50 [6]: 130 µM
IC50 [1]: > 250 µM
SMILES: C#CCCNC(=O)c1c(C)[nH]c(/C=C2\C(=O)Nc3ccc(C(=O)N[C@H](C)c4ccccc4)cc32)c1C (mixture of isomers)

t1/2 [7]: 13.3 min
IC50 [1]: > 250 µM
SMILES: Cc1[nH]c(/C=C2\C(=O)Nc3ccc(C(=O)N[C@H](C)c4ccccc4)cc32)c(C)c1NC(=O)CCl (mixture of isomers)

IC50 [8]: 1940 nM
SMILES: C=CCCNC(=O)c1c(C)[nH]c(/C=C2\C(=O)Nc3ccc(C(=O)N[C@H](C)c4ccccc4)cc32)c1C (mixture of isomers)

solubility thermodynamic [9]: 350 µg/mL
SMILES: CCN(CC)CCNC(=O)c1c(C)[nH]c(/C=C2\C(=O)Nc3ccc(F)cc32)c1C (mixture of isomers) [SUNITINIB]

IC50 [1]: 850 µM
SMILES: Fc1ccc([C@@H]2CCNC[C@H]2COc2ccc3c(c2)OCO3)cc1 [PAROXETINE]
